Measurements as given in paper PMC6734327 (Heliyon, 2019).

Columns and labels:
[1] = test system: HepG2 (human hepatocellular carcinoma); assay: Cytotoxic assay, alamar blue, HepG2; assay type: cell-based; conditions: HepG2, 72 h, read-out: IC50 HepG2
In short: (§1)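 Cells from ATCC, mycoplasma-negative, grown in RPMI 1640 with 10% FBS at 37 °C and 5% CO2. Seeded at 0.7 × 10^5 cells/mL (adherent) or 0.3 × 10^6 cells/mL (suspension), then pre-incubated for 24 h. Test compound in DMSO added for 72 h; doxorubicin was the positive control and DMSO the vehicle control. Resazurin stock (0.312 mg/mL) added 4 h before the end. Absorbance read at 570/595 nm. IC50 taken from non-linear regression of % inhibition versus log concentration.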

[2] = test system: MRC-5 (human lung fibroblast); assay: Cytotoxic assay, alamar blue, non-cancer MRC-5; assay type: cell-based; conditions: MRC5, 72 h, read-out: IC50 MRC-5
In short: as §1

[3] = test system: MCF-7 (human breast adenocarcinoma); assay: Cytotoxic assay, alamar blue, MCF-7; assay type: cell-based; conditions: MCF7, 72 h, read-out: IC50 MCF-7
In short: as §1

[4] = test system: prostate cancer (PC-3); conditions: read-out: IC50 PC-3; cited from earlier work
[5] = test system: breast cancer (MCF7); conditions: read-out: IC50 MCF7; cited from earlier work
[6] = test system: lung cancer (SK-LU-1); conditions: read-out: IC50 SK-LU-1; cited from earlier work

Row | SMILES | IC50 [1] [µM] | IC50 [2] [µM] | IC50 [3] [µM] | IC50 [4] [µM] | IC50 [5] [µM] | IC50 [6] [µM]
1 | C[C@]12CC[C@@H]3c4ccc(O)cc4CC[C@H]3[C@@H]1CC[C@@]2(O)c1cn(CC(=O)c2ccccc2)nn1 [3a, 2-(4-((8R,9S,13S,14S,17S)-3,17-dihydroxy-13-methyl-7,8,9,11,12,13,14,15,16,17-decahydro-6H-cyclopenta[a]phenanthren-17-yl)-1H-1,2,3-triazol-1-yl)-1-phenylethan-1-one] | 29.7 | > 54.6 | > 54.6 |  |  | 
2 | C[C@]12CC[C@H](O)CC1=CC[C@@H]1[C@@H]2CC[C@]2(C)C(C(=O)Cn3cncn3)=CC[C@@H]12 [3β-hydroxy-21-(1H-1,2,4-triazol-1-yl)pregna-5,16-dien-20-one] |  |  |  | 17 | 360 | 230
3 | COc1cccc2c1C(=O)c1c(O)c3c(c(O)c1C2=O)C[C@@](O)(C(=O)CO)C[C@@H]3O[C@H]1C[C@H](N)[C@H](O)[C@H](C)O1 [Doxorubicin] |  | 2.4 |  |  |  | 
